The source of these data is ChEMBL document CHEMBL1122050, “Synthesis of prostanoids with bicyclo[2.2.1]heptane, bicyclo[3.1.1]heptane, and bicyclo[2.2.2]octane ring systems. Activities of 15-hydroxy epimers on human platelets” (J Med Chem, 1982).

Active and inactive are the calls of the source.

The species named for test [1] is Homo sapiens. Description: Compound was evaluated for aggregation properties on human platelets at 0.31 uM; Irreversible. The class given is functional. A digest of the protocol:
(§1)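 Citrated human platelet-rich plasma mixed with Krebs solution and 0.9% NaCl, preincubated 2 min at 37 °C. Aggregation recorded in a Born-type aggregometer. The value is the concentration giving a primary aggregation response of 20 chart-recorder units; irreversible aggregation corresponds to 80–90 units. Each value is the mean of single determinations on PRP from at least three donors.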

The species entered for test [2] is Homo sapiens. In words: Compound was evaluated for aggregation properties on human platelets at 10/2.9 uM (Dose ratio defined as the ratio of the concentrations of the agonist producing recorder unit responses in the presence and in the absence of the inhibitor); Inhibition. The class given is functional.
The species named for test [3] is Homo sapiens. Description: Compound was evaluated for aggregation properties on human platelets at 80 uM (highest concentration tested); Shape change only. The test is classed as functional, organism-based.
The species entered for test [4] is Homo sapiens. In words: Compound was evaluated for aggregation properties on human platelets at 0.26 uM; Irreversible. The test is classed as functional. A digest of the protocol:
as §1

The species entered for test [5] is Homo sapiens. In words: Compound was evaluated for aggregation properties on human platelets at 1.7 uM; Irreversible. The class given is functional. A digest of the protocol:
as §1

The species named for test [6] is Homo sapiens. Description: Compound was evaluated for aggregation properties on human platelets at 3.5 uM; Irreversible. The class given is functional. A digest of the protocol:
as §1

The species entered for test [7] is Homo sapiens. Description: Compound was evaluated for aggregation properties on human platelets at 0.72 uM; Irreversible. The test is classed as functional. A digest of the protocol:
as §1

For test [8], the species on record is Homo sapiens. Description: Compound was evaluated for aggregation properties on human platelets at 10/1.4 uM (Dose ratio defined as the ratio of the concentrations of the agonist producing recorder unit responses in the presence and in the absence of the inhibitor); Inhibition. The class given is functional.
For test [9], the species on record is Homo sapiens. Description: Compound was evaluated for aggregation properties on human platelets at 10/1.5 uM (Dose ratio defined as the ratio of the concentrations of the agonist producing recorder unit responses in the presence and in the absence of the inhibitor); Inhi bition.
Test [10] is filed under the species Homo sapiens. Description: Compound was evaluated for aggregation properties on human platelets at 10/1.3 uM (Dose ratio defined as the ratio of the concentrations of the agonist producing recorder unit responses in the presence and in the absence of the inhibitor); Inhibition. The test is classed as functional.
The species named for test [11] is Homo sapiens. Description: Compound was evaluated for aggregation properties on human platelets at 80 uM (highest concentration tested); No effect. The class given is functional, organism-based.
For test [12], the species on record is Homo sapiens. In words: Compound was evaluated for aggregation properties on human platelets at 5 uM; Reversible. The test is classed as functional. Put shortly: as §1
The species entered for test [13] is Homo sapiens. In words: Compound was evaluated for aggregation properties on human platelets at 0.23 uM; Irreversible. The class given is functional. Put shortly:
as §1

The species named for test [14] is Homo sapiens. Description: Compound was evaluated for aggregation properties on human platelets at 6.2 uM; Irreversible. The class given is functional. Put shortly:
as §1

Test [15] is filed under the species Homo sapiens. Description: Compound was evaluated for aggregation properties on human platelets at 15 uM; Reversible. The test is classed as functional. A digest of the protocol: as §1
For test [16], the species on record is Homo sapiens. In words: Compound was evaluated for aggregation properties on human platelets at 1.3 uM; Irreversible. The test is classed as functional. A digest of the protocol: as §1
Test [17] is filed under the species Homo sapiens. In words: Compound was evaluated for aggregation properties on human platelets at 10 uM (highest concentration tested); No effect. The class given is functional, organism-based.
The species entered for test [18] is Homo sapiens. Description: Compound was evaluated for aggregation properties on human platelets at 2.5/4.8 uM (Dose ratio defined as the ratio of the concentrations of the agonist producing recorder unit responses in the presence and in the absence of the inhibitor); In hibition. The class given is functional, organism-based.
Test [19] is filed under the species Homo sapiens. Description: Compound was evaluated for aggregation properties on human platelets at 10/25 uM (Dose ratio defined as the ratio of the concentrations of the agonist producing recorder unit responses in the presence and in the absence of the inhibitor); Inhi bition. The test is classed as functional, organism-based.
The species named for test [20] is Homo sapiens. In words: Compound was evaluated for aggregation properties on human platelets at 20 uM (highest concentration tested); Shape change only. The class given is functional, organism-based.
The species named for test [21] is Homo sapiens. In words: Compound was evaluated for aggregation properties on human platelets at 20 uM (highest concentration tested); No effect. The test is classed as functional, organism-based.
The species named for test [22] is Homo sapiens. Description: Compound was evaluated for aggregation properties on human platelets at 0.14 uM; Irreversible. The class given is functional. A digest of the protocol:
as §1

The species entered for test [23] is Homo sapiens. Description: Compound was evaluated for aggregation properties on human platelets at 0.19 uM; Irreversible. The class given is functional. Put shortly:
as §1

In the case of `CC1(C)C2CC1[C@H](C/C=C\CCCC(=O)O)[C@H]2/C=C/[C@@H](O)COc1ccc(F)cc1` (some centres undefined), the Aggregation response result in test [1] is recorded as “Irreversible”.

As for `CCCCC[C@@H](O)/C=C/[C@H]1C2CCC(CC2)[C@@H]1C/C=C\CCCC(=O)O`, the Aggregation response entry in test [2] is reported as “Inhibition”.

As to `O=C(O)CCC/C=C\C[C@H]1C2C=CC(C2)[C@@H]1/C=C/[C@@H](O)CCc1ccc(Cl)cc1` (some centres undefined), in test [3], the Aggregation response result is reported as “Shape change only”.

As to `CCCCC[C@H](O)/C=C/[C@H]1C2COC(C2)[C@@H]1C/C=C\CCCC(=O)O` (some centres undefined), in test [4], the Aggregation response result was “Irreversible”.

In the case of `O=C(O)CCC/C=C\C[C@H]1C2C=CC(C2)[C@@H]1/C=C/[C@H](O)COc1ccc(F)cc1` (some centres undefined), in test [5], the Aggregation response result is reported as “Irreversible”.

In the case of `O=C(O)CCC/C=C\C[C@H]1C2CCC(C2)[C@@H]1/C=C/[C@H](O)COc1ccc(Cl)cc1` (some centres undefined), the Aggregation response result in test [6] is “Irreversible”.

Turning to `O=C(O)CCC/C=C\C[C@H]1C2CCC(C2)[C@@H]1/C=C/[C@@H](O)COc1ccc(Cl)cc1` (some centres undefined), in test [7], the Aggregation response entry is on record as “Irreversible”.

Turning to `CCCCC[C@@H](O)/C=C/[C@H]1C2CC([C@@H]1C/C=C\CCCC(=O)O)C2(C)C` (some centres undefined), the Aggregation response entry in test [8] was “Inhibition”.

For `CCCCC[C@@H](O)/C=C/[C@H]1C2CCC(C2)[C@@H]1C/C=C\CCCC(=O)O` (some centres undefined), the Aggregation response entry in test [9] is recorded as “Inhibition”.

As for `CCCCC[C@@](C)(O)/C=C/[C@H]1C2CCC(C2)[C@@H]1C/C=C\CCCC(=O)O` (some centres undefined), the Aggregation response result in test [10] is listed as “Inhibition”.

With `O=C(O)CCC/C=C\C[C@H]1C2C=CC(C2)[C@@H]1/C=C/[C@H](O)CCc1ccc(Cl)cc1` (some centres undefined), the Aggregation response result in test [11] was “inactive”.

On to `CC1(C)C2CC1[C@H](C/C=C\CCCC(=O)O)[C@H]2/C=C/[C@H](O)COc1ccc(F)cc1` (some centres undefined), for which, in test [12], the Aggregation response entry is recorded as “Reversible”.

`CCCCC[C@H](O)/C=C/[C@H]1C2CC(CO2)[C@@H]1C/C=C\CCCC(=O)O` (some centres undefined): the Aggregation response result in test [13] was “Irreversible”.

Consider `CCCCC[C@](C)(O)/C=C/[C@H]1C2CCC(C2)[C@@H]1C/C=C\CCCC(=O)O` (some centres undefined), for which, in test [14], the Aggregation response entry was “Irreversible”.

Regarding `CCCCC[C@H](O)/C=C/[C@H]1C2CCC(C2)[C@@H]1C/C=C\CCCC(=O)O` (some centres undefined), in test [15], the Aggregation response result is recorded as “Reversible”.

In the case of `O=C(O)CCC/C=C\C[C@H]1C2CCC(C2)[C@@H]1/C=C/[C@H](O)COc1ccc(F)cc1` (some centres undefined), the Aggregation response result in [16] was “Irreversible”.

As to `O=C(O)CCC/C=C\C[C@H]1C2C=CC(C2)[C@@H]1/C=C/C(=O)COc1ccc(F)cc1` (some centres undefined), in test [17], the Aggregation response result is “inactive”.

Regarding `CCCCC[C@H](O)/C=C/[C@H]1C2CC([C@@H]1C/C=C\CCCC(=O)O)C2(C)C` (some centres undefined), the Aggregation response result in test [18] and in [19] was “Inhibition” throughout.

As to `CCCCC[C@@H](O)/C=C/[C@H]1C2COC(C2)[C@@H]1C/C=C\CCCC(=O)O` (some centres undefined), in [20], the Aggregation response entry is listed as “Shape change only”.

On to `CCCCCC(=O)/C=C/[C@H]1C2COC(C2)[C@@H]1C/C=C\CCCC(=O)O` (some centres undefined), for which the Aggregation response entry in test [21] is “inactive”.

On to `CCCCC[C@H](O)/C=C/[C@H]1C2CCC(CC2)[C@@H]1C/C=C\CCCC(=O)O`, for which the Aggregation response result in [16] is on record as “Irreversible”.

Consider `O=C(O)CCC/C=C\C[C@H]1C2CCC(C2)[C@@H]1/C=C/[C@@H](O)COc1ccc(F)cc1` (some centres undefined), for which, in [22], the Aggregation response entry was “Irreversible”.

With `O=C(O)CCC/C=C\C[C@H]1C2C=CC(C2)[C@@H]1/C=C/[C@@H](O)COc1ccc(F)cc1` (some centres undefined), the Aggregation response entry in test [23] is “Irreversible”.
